# KCNK9 block: human KCNK9 channel inhibition | AID 488922 | 310,000 tested, 1.2% active | B-score at 10 µM | Q9NPC2 | HEK293 KCNK9, FluxOR thallium flux fluorescence; stronger effect = lower value;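 active = ratio B-score over 3 SD below the library mean, with starting fluorescence within 5 SD of its mean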;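 note: negative B-score means less thallium flux so channel inhibition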
# Target sequence (Q9NPC2 whole entry, looked up): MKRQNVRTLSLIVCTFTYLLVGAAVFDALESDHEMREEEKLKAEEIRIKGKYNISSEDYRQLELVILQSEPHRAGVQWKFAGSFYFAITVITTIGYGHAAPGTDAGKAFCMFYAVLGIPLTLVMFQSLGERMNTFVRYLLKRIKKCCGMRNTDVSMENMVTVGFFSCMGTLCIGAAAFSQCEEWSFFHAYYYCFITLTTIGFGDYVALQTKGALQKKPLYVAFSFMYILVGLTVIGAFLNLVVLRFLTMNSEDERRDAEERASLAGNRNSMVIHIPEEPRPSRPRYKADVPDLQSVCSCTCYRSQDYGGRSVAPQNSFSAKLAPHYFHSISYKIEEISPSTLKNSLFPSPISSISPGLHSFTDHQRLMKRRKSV
# Kir21 block: blocks the mouse Kir2.1 inward-rectifier potassium channel | HEK293-Kir2.1, FluxOR thallium flux fluorescence; stronger effect = lower value | B-score at 10 µM | 310,000 tested, 0.85% active | AID 1672;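 active = fluorescence ratio B-score at or below minus 3 SD of library scores, with starting-brightness B-score within 2 SD, cut at about -4.2 in these data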;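 note: channel flux triggered by added potassium and thallium sulfate stimulus; B-score of peak minus minimum fluorescence over baseline after thallium stimulus; more negative B-score means stronger Kir2.1 block with less thallium influx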
# hERG protect: hERG (human) protection from proarrhythmic block; CHO-hERG, FluxOR thallium flux, dofetilide IC70 present; activation (rescue from dofetilide block), less the hit threshold, % at 10 µM; Q12809; 310,000 tested, 0.51% active;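 active = activation above the mean of controls blocked by dofetilide plus 5 SD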;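 note: thallium influx through hERG after potassium depolarization seen as dye fluorescence rise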
# KCNQ1 block: human KCNQ1 channel inhibition; P51787; CHO-K1 KCNQ1, FluxOR thallium flux fluorescence; stronger effect = higher value; B-score at 10 µM; 310,000 tested, 1.3% active; AID 2642;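 active = compounds whose thallium flux B-score, printed positive for inhibition, exceeds three library SD while starting fluorescence stays within three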;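 note: channel opened by potassium depolarization with thallium stimulus after 20 min compound exposure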
# KCNK3 block: human KCNK3 channel inhibition, primary screen | O14649 | CHO-KCNK3 thallium flux, FluxOR fluorescence; stronger effect = lower value | B-score at 10 µM | 340,000 tested, 0.84% active | AID 602410;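 active = B-score under library mean minus 4 SD, starting fluorescence ratio at most library mean plus 5 SD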;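 note: more negative B-score means stronger inhibition of thallium flux through KCNK3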
# KCNQ1 act: potentiates or activates the human KCNQ1 potassium channel; AID 2648; 310,000 tested, 0.35% active; B-score at 10 µM; CHO-K1 KCNQ1, thallium flux FluxOR fluorescence; stronger effect = higher value;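 active = fluorescence ratio B-score, a plate-corrected score, at least three library SD, with initial intensity B-score within 5 SD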
#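 Medium – assay buffer, equal DMSO in all wells · Material – CHO-K1 cell line with stable KCNQ1 potassium channel expression · Signal – kinetic FluxOR thallium fluorescence, 10-s 1-Hz baseline, 110-s post-stimulus read · Compound – single concentration per compound, DMSO matched to controls · Schedule – 37 °C overnight plating, 90-min dark dye load, 20-min compound pretreatment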
# Hits are given with their value; 0 = inactive; - = no result given. Only some compounds are listed: those with a hit (about 3.8% of all), similar ones and a draw of the others.
SMILES,KCNK9 block,Kir21 block,hERG protect,KCNQ1 block,KCNK3 block,KCNQ1 act
Cc1cc(C)c(S(=O)(=O)NCCCn2ccnc2)cc1C,0,0,0,0,0,0
Cc1sc2nc(-c3ccc(Br)cc3)oc(=O)c2c1C,0,0,0,0,0,0
CC(C)c1ccc(NC(=O)CSc2n[nH]c(=O)n2-c2cccnc2)cc1,0,0,0,0,0,0
Cc1c(NC(=O)CN2C(=O)NC(C)(c3ccccc3)C2=O)c(=O)n(-c2ccccc2)n1C (stereo not drawn),0,0,5.8,0,0,0
CC1CCCCN1C(=O)c1cccc(NC2=C(Cl)C(=O)N(Cc3ccccc3)C2=O)c1 (stereo not drawn),-,-,-,-,-11,-
O/N=C\c1cnc(N2CCN(c3ccccc3)CC2)s1,0,0,0,0,0,0
Cc1onc(-c2ccccc2)c1C(=O)NNC(=S)NC(=O)c1ccc(Br)cc1,0,0,0,0,0,34
O=[N+]([O-])c1cc(Cl)cc(/C=N/NC(=S)Nc2ccc(S(=O)(=O)N3CCOCC3)cc2)c1O,0,0,0,8,0,0
COc1cc(/C=C2/CC/C(=C/c3ccc(O)c(OC)c3)C2=O)ccc1O,-7.4,0,0,0,-9.1,0
N#CCC(=O)N1CCN(C=O)CC1,0,0,0,0,0,0
O=S(=O)(Nc1ccccc1O)c1ccc(Cl)nc1,0,0,0,0,0,0
COC(=O)c1sc(NC(=O)COc2cccc3ccccc23)nc1C,0,0,9.0,0,0,0
COc1ccc(N/C=C(\C#N)c2nc3ccccc3n2C)c(OC)c1,-7,0,0,0,0,0
Cc1ccc(C(NC(=O)NC(C)c2ccccc2)C(Cl)(Cl)Cl)cc1F (stereo not drawn),0,0,0,7,0,0
Cc1nc(-c2ccc(S(=O)(=O)Nc3ccc(Br)cc3F)cc2)co1,0,0,0,0,0,0
CCCn1c2c(c(O)c(C(=O)Nc3ncccc3C)c1=O)CCCC2,0,0,0,0,0,0
Cc1cc(C(=O)N2CCN(Cc3ccccc3)CC2)on1,0,0,0,0,0,0
COc1ccc(Br)cc1CSC(=N)N,0,0,0,0,0,0
COc1ccc(N2C(=O)[C@@H]3[C@H](C2=O)[C@H](C(=O)c2ccc(OC(C)=O)cc2)N2N=CC=C[C@@H]32)cc1,0,-4.8,0,0,-,0
O=C1NC(=Nc2ccccc2)S/C1=C\c1ccccc1,0,0,0,0,0,0
Cc1ccc(/C=N/NC(=O)CC2N=C(Cc3ccccc3)NNC2=O)cc1 (stereo not drawn),0,0,5.2,0,0,0
Cc1cc(C)n(CCNC(=O)CC2C(=O)NCCN2Cc2ccccc2C(F)(F)F)n1 (stereo not drawn),0,0,0,0,0,0
Cc1ccc(NS(=O)(=O)c2cccc3cccnc23)cc1Cl,0,0,0,0,0,0
CN(C(=S)Nc1ccc(SC(F)F)cc1)C(c1ccccc1)c1ccccc1,0,0,0,10,0,0
CCOC(=O)N1CCN(C(=O)/C(=C/c2cccc3ccccc23)NC(=O)c2ccc(OC)c(OC)c2)CC1,0,0,0,0,0,0
SMILES,KCNK9 block,Kir21 block,hERG protect,KCNQ1 block,KCNK3 block,KCNQ1 act
O=C(Nc1nncs1)C1COc2ccccc2O1 (stereo not drawn),0,0,0,0,0,0
CN1C(=O)/C(=N\OC(=O)c2cccc3ccccc23)c2ccccc21,0,0,11.5,0,0,18
C/C(=N\NC(=O)c1cc2c(s1)CCC(C)C2)c1ccncc1 (stereo not drawn),0,0,0,0,0,0
COc1cc(/C=C2/C(=O)NN(c3cccc(C)c3)C2=O)ccc1OC(=O)c1ccco1,0,-6.1,0,0,0,0
CCCCCCNC(=O)CNC(=S)N(Cc1cccs1)C1CCCCC1,0,0,0,7,0,0
COC(=O)c1cc2c(-c3ccccc3)cc3ccccn3c-2c1C(=O)OC,0,0,0,0,-8.9,0
COC(=O)C1=C(C)N(Cc2ccccc2)C(=NCC(C)C)N[C@H]1c1ccccc1,0,-8.2,0,0,-,0
Cc1ccc(-c2cc3cccc[n+]3cc2-c2ccc(C)cc2)cc1,0,-12,0,8,0,0
S=c1[nH]nc(-c2cccs2)n1/N=C/c1c(Cl)cccc1Cl,0,0,32,0,0,37
COc1ccc(Nc2ncnc3ccc(C)cc23)cc1,0,-6,0,0,0,0
CC(=O)c1ccc(NC(=O)C(C)Sc2nnc(-c3ccncc3)n2C2CC2)cc1 (stereo not drawn),-,-,-,-,0,-
Nc1nc(Nc2ccccc2)nc(NC2CCCCC2)c1[N+](=O)[O-],0,0,0,0,0,0
CCC(C)NCCOCCOc1ccc(Cl)c2ccccc12 (stereo not drawn),0,-9.7,0,0,0,0

# Assay outcomes from PubChem BioAssay.
